Experimental data: ChEMBL document CHEMBL4842315, “Discovery and mechanism of action studies of 4,6-diphenylpyrimidine-2-carbohydrazides as utrophin modulators for the treatment of Duchenne muscular dystrophy” (Eur J Med Chem, 2021)
Activity calls are given as the source filed them. The calls are words filed in the database; no cut-off is given here.

Test system: not listed separately
Assay: Upregulation of utrophin gene expression in mouse myoblasts expressing LUmdx and firefly luciferase assessed as activation of utrophin promoter by cell-based reporter assay
Format: functional, tissue-based, Myoblast
Conditions: Mus musculus, Myoblast; read-out: EC50
How it was run: (§1)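 Immortalised myoblasts derived from the LUmdx mouse carry a utrophin promoter–firefly luciferase reporter, and promoter activation is read as luciferase signal. During screening, hits were counterscreened for firefly luciferase assay interference.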

SMILES	EC50 [µM]
NNC(=O)c1nc(-c2ccccc2)cc(-c2ccccc2)n1	20.5
C#CCOCCOc1ccc(-c2cc(-c3ccc(C4(C(F)(F)F)N=N4)cc3)nc(C(=O)NN)n2)cc1	20
NNC(=O)c1nc(-c2ccc(F)cc2)cc(-c2ccc(F)cc2)n1	12.8
COc1ccc(-c2cc(-c3ccc(OC)cc3)nc(C(=O)NN)n2)cc1	7.14
NNC(=O)c1nc(-c2cccc(F)c2)cc(-c2cccc(F)c2)n1	> 10
CCCc1ccc(-c2cc(-c3ccccc3)nc(C(=O)NN)n2)cc1	4.54
NNC(=O)c1nc(-c2ccccc2)cc(-c2ccc(CO)cc2)n1	1.9
NNC(=O)c1nc(-c2ccccc2F)cc(-c2ccccc2F)n1	11
NNC(=O)c1nc(-c2ccc(C(F)(F)F)cc2)cc(-c2ccc(C(F)(F)F)cc2)n1	> 10
CCOc1ccc(-c2cc(-c3ccccc3)nc(C(=O)NN)n2)cc1	2.71
C#CCOCCOc1ccc(-c2cc(-c3ccccc3)nc(C(=O)NN)n2)cc1	14.9
COCCOc1ccc(-c2cc(-c3ccccc3)nc(C(=O)NN)n2)cc1	8.95
COc1ccc(-c2cc(-c3ccccc3)nc(C(=O)NN)n2)cc1	2.28
CC(=O)NCCOCCOc1ccc(-c2cc(-c3ccccc3)nc(C(=O)NN)n2)cc1	12.7
NNC(=O)c1nc(-c2ccccc2)nc(-c2ccccc2)n1	8.98
NNC(=O)c1nc(-c2ccccc2)cc(-c2ccc(C3(C(F)(F)F)N=N3)cc2)n1	7.22
COc1cccc(-c2cc(-c3cccc(OC)c3)nc(C(=O)NN)n2)c1	9.22
NNC(=O)c1nc(-c2ccccc2)cc(-c2ccc(O)cc2)n1	1.57
COCc1ccc(-c2cc(-c3ccccc3)nc(C(=O)NN)n2)cc1	4.65
CCCOc1ccc(-c2cc(-c3ccccc3)nc(C(=O)NN)n2)cc1	5.62

Same assay, conditions: myoblast

SMILES	EC50
NNC(=O)c1nc(-c2ccccc2)cc(C2CCCCC2)n1	Not Active
NNC(=O)c1cc(-c2ccccc2)nc(-c2ccccc2)n1	Not Active
O=C(O)c1nc(-c2ccccc2)cc(-c2ccccc2)n1	Not Active
COc1ccccc1-c1cc(-c2ccccc2OC)nc(C(=O)NN)n1	Not Active
NNC(=O)c1nc(-c2ccccc2)cc(-c2ccc(Oc3ccccc3)cc2)n1	Not Active
N/N=C/c1nc(-c2ccccc2)cc(-c2ccccc2)n1	Not Active
NC(=O)c1nc(-c2ccccc2)cc(-c2ccccc2)n1	Not Active
O=C(NO)c1nc(-c2ccccc2)cc(-c2ccccc2)n1	Not Active
CCCCOc1ccc(-c2cc(-c3ccccc3)nc(C(=O)NN)n2)cc1	Not Active
Cc1cc(C)nc(C(=O)NN)n1	Not Active
NNC(=O)Cc1nc(-c2ccccc2)cc(-c2ccccc2)n1	Not Active
NNC(=O)c1nc(-c2ccccc2C(F)(F)F)cc(-c2ccccc2C(F)(F)F)n1	Not Active
NNC(=O)c1nc(-c2ccccc2)cc(-c2ccc(OCCOCc3ccccc3)cc2)n1	Not Active
NNC(=O)c1ncccn1	Not Active
Cc1c(-c2ccccc2)nc(C(=O)NN)nc1-c1ccccc1	Not Active
NNC(=O)c1nc(-c2cccc(C(F)(F)F)c2)cc(-c2cccc(C(F)(F)F)c2)n1	Not Active
NNC(=O)c1cc(-c2ccccc2)cc(-c2ccccc2)n1	Not Active
NNC(=O)c1cnc(-c2ccccc2)cc1-c1ccccc1	Not Active
NNc1nc(-c2ccccc2)cc(-c2ccccc2)n1	Not Active
C#CCOCCOc1ccc(-c2nc(C(=O)NN)nc(-c3ccc(C4(C(F)(F)F)N=N4)cc3)c2C)cc1	Not Active
COc1cc(-c2ccccc2)nc(C(=O)NN)n1	Not Active
COC(=O)c1nc(-c2ccccc2)cc(-c2ccccc2)n1	Not Active
NNC(=O)c1nc(Oc2ccccc2)cc(-c2ccccc2)n1	Not Active

Test system: not listed separately
Assay: Upregulation of utrophin gene expression in mouse myoblasts expressing LUmdx and firefly luciferase assessed as activation of utrophin promoter at 0.1 to 50 uM by cell-based reporter assay relative to control
Format: functional, Myoblast
Conditions: dose 0.1-50 µM
How it was run: as §1

SMILES	fold change (FC)
NNC(=O)c1nc(-c2ccccc2)cc(-c2ccccc2)n1	2

Test system: not listed separately
Assay: Apparent permeability of the compound across apical to basolateral side in human Caco-2 cells
Format: ADME, cell-based
Conditions: read-out: permeability

SMILES	Papp A→B [×10⁻⁶ cm/s]
NNC(=O)c1nc(-c2ccccc2)cc(-c2ccccc2)n1	30.7

Test system: not listed separately
Assay: Upregulation of utrophin gene expression in DMD disease mouse model myoblasts expressing H2K-mdx utrnA-firefly luciferase assessed as fold increase in utrophin mRNA at 3 uM by qRT-PCR analysis relative to control
Format: functional, Myoblast
Conditions: not given

SMILES	fold change (FC)
CCS(=O)(=O)c1ccc2oc(-c3ccc4ccccc4c3)nc2c1 [EZUTROMID]	1.7

Test system: not listed separately
Assay: Upregulation of utrophin gene expression in DMD disease mouse model myoblasts expressing H2K-mdx utrnA-firefly luciferase assessed as fold increase in utrophin mRNA at 30 uM by qRT-PCR analysis relative to control
Format: functional, Myoblast
Conditions: not given

SMILES	fold change (FC)
NNC(=O)c1nc(-c2ccccc2)cc(-c2ccccc2)n1	1.6

Test system: Myoblast
Assay: Upregulation of utrophin gene expression in DMD disease mouse model myoblasts expressing H2K-mdx utrnA-firefly luciferase assessed as activation of utrophin promoter by cell-based reporter assay
Format: functional, tissue-based
Conditions: not given

SMILES	Activity
NNC(=O)c1nc(-c2ccccc2)cc(-c2ccccc2)n1	inactive

Test system: Myoblast
Assay: Upregulation of AhR gene expression in DMD disease mouse model myoblasts expressing H2K-mdx utrnA-firefly luciferase assessed as fold increase in AhR mRNA at 30 uM by qRT-PCR analysis relative to control
Conditions: not given

SMILES	fold change (FC)
CCS(=O)(=O)c1ccc2oc(-c3ccc4ccccc4c3)nc2c1 [EZUTROMID]	inactive
